Source: ChEMBL document CHEMBL4382192, “Discovery of a potent dual ALK and EGFR T790M inhibitor” (Eur J Med Chem, 2017)

Experiments:
[1] = AUClast in mouse at 2 mg/kg, iv; type: ADME, organism-based; design: dose 2 mg/kg, route intravenous, time 0 - last; conditions: in vivo
[2] = test system: Receptor-type tyrosine-protein kinase FLT3 (Homo sapiens), P36888 [UNDEFINED MUTATION]; experiment: Binding affinity to human partial length FLT3 ITD mutant expressed in bacterial expression system assessed as residual binding level at 1 uM by Kinomescan method relative to control
How it was run: (§1)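 Kinome-wide selectivity panel run by the KINOMEscan method, with the test compound at a single concentration of 1 μM. Wild-type and mutant kinases were profiled in the same screen.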

[3] = test system: Receptor-type tyrosine-protein kinase FLT3 (Homo sapiens), P36888 [D835Y]; experiment: Binding affinity to human partial length FLT3 D835Y mutant (Q580 to Y969 residues) expressed in bacterial expression system assessed as residual binding level at 1 uM by Kinomescan method relative to control; how it was run: as §1
[4] = molecular target: Serine/threonine-protein kinase D3 (Homo sapiens) (UniProt O94806); experiment: Binding affinity to wild-type human partial length PRKD3 (S543 to E863 residues) expressed in bacterial expression system assessed as residual binding level at 1 uM by Kinomescan method relative to control
[5] = molecular target: Serine/threonine-protein kinase OSR1 (Homo sapiens) (UniProt O95747); experiment: Binding affinity to wild-type human full length OSR1 (M1 to S527 residues) expressed in mammalian expression system assessed as residual binding level at 1 uM by Kinomescan method relative to control
How it was run: (§2)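 Single-point kinome-wide KINOMEscan binding panel, test compound at 1 μM, run by the provider's standard protocol.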

[6] = molecular target: Protein kinase C epsilon type (Homo sapiens) (UniProt Q02156); experiment: Binding affinity to wild-type human partial length PRKCE (A378 to P737 residues) expressed in mammalian expression system assessed as residual binding level at 1 uM by Kinomescan method relative to control
[7] = molecular target: Inhibitor of nuclear factor kappa-B kinase subunit beta (Homo sapiens) (UniProt O14920); experiment: Binding affinity to wild-type human full length IKK-beta (M1 to S756 residues) expressed in mammalian expression system assessed as residual binding level at 1 uM by Kinomescan method relative to control; how it was run: as §2
[8] = molecular target: Ephrin type-B receptor 4 (Homo sapiens) (UniProt P54760); experiment: Binding affinity to wild-type human partial length EPHB4 (H585 to G892 residues) expressed in bacterial expression system assessed as residual binding level at 1 uM by Kinomescan method relative to control
[9] = molecular target: Serine/threonine-protein kinase Nek7 (Homo sapiens) (UniProt Q8TDX7); experiment: Binding affinity to wild-type human full length NEK7 (M1 to S302 residues) expressed in bacterial expression system assessed as residual binding level at 1 uM by Kinomescan method relative to control; how it was run: as §2
[10] = molecular target: Serine/threonine-protein kinase Nek2 (Homo sapiens) (UniProt P51955); experiment: Binding affinity to wild-type human partial length NEK2 (M1 to K309 residues) expressed in bacterial expression system assessed as residual binding level at 1 uM by Kinomescan method relative to control
[11] = molecular target: Phosphatidylinositol 4,5-bisphosphate 3-kinase catalytic subunit alpha isoform (Homo sapiens) (UniProt P42336); experiment: Binding affinity to wild-type human partial length PIK3CA (R108 to N1068 residues) expressed in mammalian expression system assessed as residual binding level at 1 uM by Kinomescan method relative to control
[12] = molecular target: Ribosomal protein S6 kinase alpha-2 (Homo sapiens) (UniProt Q15349); experiment: Binding affinity to wild-type human partial length C-terminal RSK3 kinase domain 2 (V403 to K700 residues) expressed in bacterial expression system assessed as residual binding level at 1 uM by Kinomescan method relative to control
[13] = molecular target: AP2-associated protein kinase 1 (Homo sapiens) (UniProt Q2M2I8); experiment: Binding affinity to human wild-type AAK1 (G25 to L333 residues) expressed in bacterial expression system assessed as residual binding level at 1 uM by Kinomescan method relative to control
[14] = test system: Mast/stem cell growth factor receptor Kit (Homo sapiens), P10721 [D816H]; experiment: Binding affinity to human partial length KIT D816H mutant (I571 to D952 residues) expressed in mammalian expression system assessed as residual binding level at 1 uM by Kinomescan method relative to control; how it was run: as §1
[15] = molecular target: Proto-oncogene tyrosine-protein kinase Src (Homo sapiens) (UniProt P12931); experiment: Binding affinity to wild-type human partial length SRC (L240 to L536 residues) expressed in bacterial expression system assessed as residual binding level at 1 uM by Kinomescan method relative to control
[16] = molecular target: Focal adhesion kinase 1 (Homo sapiens) (UniProt Q05397); experiment: Binding affinity to wild-type human partial length FAK (D402 to R696 residues) expressed in bacterial expression system assessed as residual binding level at 1 uM by Kinomescan method relative to control
[17] = test system: Epidermal growth factor receptor (Homo sapiens), P00533 [L858R]; experiment: Binding affinity to human partial length EGFR L858R mutant (R669 to V1011 residues) expressed in bacterial expression system assessed as residual binding level at 1 uM by Kinomescan method relative to control; how it was run: as §1
[18] = molecular target: Uncharacterized serine/threonine-protein kinase SBK3 (Homo sapiens) (UniProt P0C264); experiment: Binding affinity to wild-type human partial length SgK110 (L22 to R329 residues) expressed in bacterial expression system assessed as residual binding level at 1 uM by Kinomescan method relative to control
[19] = molecular target: Ephrin type-A receptor 4 (Homo sapiens) (UniProt P54764); experiment: Binding affinity to wild-type human partial length EPHA4 (T601 to R897 residues) expressed in bacterial expression system assessed as residual binding level at 1 uM by Kinomescan method relative to control
[20] = test system: Tyrosine-protein kinase ABL1 (Homo sapiens), P00519 [F317I]; experiment: Binding affinity to human phosphorylated ABL1 F317I mutant (S229 to K512 residues) expressed in mammalian expression system assessed as residual binding level at 1 uM by Kinomescan method relative to control; how it was run: as §1
[21] = molecular target: Dual specificity protein kinase CLK2 (Homo sapiens) (UniProt P49760); experiment: Binding affinity to wild-type human partial length CLK2 (D144 to R498 residues) expressed in bacterial expression system assessed as residual binding level at 1 uM by Kinomescan method relative to control
[22] = molecular target: Casein kinase II subunit alpha' (Homo sapiens) (UniProt P19784); experiment: Binding affinity to wild-type human full length CSNK2A2 (M1 to R350 residues) expressed in mammalian expression system assessed as residual binding level at 1 uM by Kinomescan method relative to control
[23] = molecular target: Non-receptor tyrosine-protein kinase TYK2 (Homo sapiens) (UniProt P29597); experiment: Binding affinity to wild-type human partial length TYK2 JH2 pseudokinase domain (G556 to D888 residues) expressed in mammalian expression system assessed as residual binding level at 1 uM by Kinomescan method relative to control
[24] = molecular target: Serine/threonine-protein kinase NLK (Homo sapiens) (UniProt Q9UBE8); experiment: Binding affinity to wild-type human full length NLK (M13 to E527 residues) expressed in bacterial expression system assessed as residual binding level at 1 uM by Kinomescan method relative to control; how it was run: as §2

C=CC(=O)Nc1cc(Nc2ncc(Cl)c(Nc3ccccc3S(=O)(=O)C(C)C)n2)c(OC)cc1N(C)CCN(C)C
AUC(0-t) [1]: 1290 ng·h/mL
Activity [2]: 7.6%
Activity [3]: 3.6%
Activity [4]: 0%
Activity [5]: 16%
Activity [6]: 99%
Activity [7]: 96%
Activity [8]: 76%
Activity [9]: 72%
Activity [10]: 83%
Activity [11]: 85%
Activity [12]: 27%
Activity [13]: 72%
Activity [14]: 41%
Activity [15]: 34%
Activity [16]: 0%
Activity [17]: 0%
Activity [18]: 23%
Activity [19]: 80%
Activity [20]: 2.8%
Activity [21]: 1.7%
Activity [22]: 100%
Activity [23]: 100%
Activity [24]: 55%
